Laboratory results reported in ChEMBL document CHEMBL4602608, “Isoquinoline Kelch-like ECH-Associated Protein 1-Nuclear Factor (Erythroid-Derived 2)-like 2 (KEAP1-NRF2) Inhibitors with High Metabolic Stability” (J Med Chem, 2020).

Legend:
[1] = Half life in human liver microsomes in presence of NADPH by LC-MS/MS analysis; format: ADME, Microsome
Keap1/Nrf2 = Keap1/Nrf2 (Homo sapiens, UniProt Q14145); experiment: Inhibition of Keap1-Nrf2 Interaction (unknown origin) by fluorescence anisotropy; format: protein assay
[2] = Partition coefficient, logD between n-octanol and pH 7.4 buffer by HPLC analysis; format: physicochemical; details: n-octanol/pH 7.4 buffer
[3] = biological target: T1, Keap1/Nrf2 (Homo sapiens) (UniProt Q16236+Q14145); experiment: Inhibition of Keap1-Nrf2 Interaction in human HaCaT cells assessed as increase in NQO1 protein level at 0.25 uM incubated for 16 hrs by Western blot analysis relative to control; format: cell-based
Outline: (§1)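 HaCaT keratinocytes were grown in DMEM with 10% FBS and 1% antibiotics, then treated at 70–80% confluence in complete medium, with DMSO as vehicle. RIPA lysates (~40 μg protein) were run on 10% SDS-PAGE and immunoblotted for NRF2 and NQO1, with β-actin as loading control and chemiluminescent detection. Values are mean fold change versus DMSO from two biological replicates.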

[4] = biological target: T1, Keap1/Nrf2 (Homo sapiens); experiment: Inhibition of Keap1-Nrf2 Interaction in human HaCaT cells assessed as increase in Nrf2 protein level at 0.25 uM incubated for 16 hrs by Western blot analysis relative to control; format: cell-based; outline: as §1

Chain of Keap1/Nrf2 (Q16236 whole entry): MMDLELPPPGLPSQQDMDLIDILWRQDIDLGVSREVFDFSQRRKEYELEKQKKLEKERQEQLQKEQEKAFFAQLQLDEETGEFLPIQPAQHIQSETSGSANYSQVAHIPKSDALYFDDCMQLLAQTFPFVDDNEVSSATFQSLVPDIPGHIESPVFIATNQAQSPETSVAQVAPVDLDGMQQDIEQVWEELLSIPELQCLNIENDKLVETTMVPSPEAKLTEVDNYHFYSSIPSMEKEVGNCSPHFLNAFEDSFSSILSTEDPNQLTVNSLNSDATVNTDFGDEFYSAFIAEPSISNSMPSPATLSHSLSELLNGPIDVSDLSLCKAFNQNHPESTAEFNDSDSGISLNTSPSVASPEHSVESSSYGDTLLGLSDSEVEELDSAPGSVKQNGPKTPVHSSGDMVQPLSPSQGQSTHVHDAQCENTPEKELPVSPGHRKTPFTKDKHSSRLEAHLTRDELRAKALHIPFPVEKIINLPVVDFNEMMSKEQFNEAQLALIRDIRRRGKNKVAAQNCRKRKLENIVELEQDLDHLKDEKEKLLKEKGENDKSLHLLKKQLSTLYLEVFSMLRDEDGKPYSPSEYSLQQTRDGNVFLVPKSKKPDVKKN
Chain of Keap1/Nrf2 (Q14145 whole entry): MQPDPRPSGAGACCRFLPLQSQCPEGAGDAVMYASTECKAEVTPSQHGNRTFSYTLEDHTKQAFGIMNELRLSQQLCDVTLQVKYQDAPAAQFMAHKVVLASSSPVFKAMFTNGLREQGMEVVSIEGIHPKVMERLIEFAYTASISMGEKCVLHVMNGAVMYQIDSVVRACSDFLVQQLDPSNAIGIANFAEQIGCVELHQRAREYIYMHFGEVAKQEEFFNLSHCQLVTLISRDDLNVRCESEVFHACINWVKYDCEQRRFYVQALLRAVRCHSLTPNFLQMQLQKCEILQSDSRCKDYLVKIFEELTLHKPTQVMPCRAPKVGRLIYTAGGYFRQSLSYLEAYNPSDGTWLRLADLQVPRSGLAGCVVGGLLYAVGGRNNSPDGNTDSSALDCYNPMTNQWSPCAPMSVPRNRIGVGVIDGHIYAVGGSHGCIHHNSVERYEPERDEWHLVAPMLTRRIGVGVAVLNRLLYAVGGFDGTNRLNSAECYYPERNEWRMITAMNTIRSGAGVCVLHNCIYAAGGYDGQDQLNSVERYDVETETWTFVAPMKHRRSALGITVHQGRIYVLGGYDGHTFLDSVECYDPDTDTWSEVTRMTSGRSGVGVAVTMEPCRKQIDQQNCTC
T1 sequence (Q14145 whole entry, looked up): as the sequence (Q14145 whole entry) above
T1 sequence (Q16236 whole entry, looked up): as the sequence (Q16236 whole entry) above

Structure (SMILES)	t1/2 [1] [h]	IC50 (Keap1/Nrf2) [nM]	logD [2]	fold change (FC) [3]	fold change (FC) [4]
COc1ccc(S(=O)(=O)N(CC(F)(F)F)c2cnc(N(CC(=O)O)S(=O)(=O)c3ccc(OC)cc3)c3ccccc23)cc1	2.27		0.5		
O=C(O)CN(c1cnc(N(CC(=O)O)S(=O)(=O)c2ccc(F)cc2)c2ccccc12)S(=O)(=O)c1ccc(F)cc1		430			
O=C(O)CN(c1ncc(N(CC(F)(F)F)S(=O)(=O)c2ccc(F)cc2)c2ccccc12)S(=O)(=O)c1ccc(F)cc1	> 3	420	0.6		
COc1ccc(S(=O)(=O)N(C)c2cnc(N(CC(=O)O)S(=O)(=O)c3ccc(OC)cc3)c3ccccc23)cc1	0.1	1000	0		
COC(=O)[C@]12CCC(C)(C)C[C@H]1[C@H]1C(=O)C=C3[C@@]4(C)C=C(C#N)C(=O)C(C)(C)[C@@H]4CC[C@@]3(C)[C@]1(C)CC2				1.43	3.34
COc1ccc(S(=O)(=O)Nc2ncc(N(CC(=O)O)S(=O)(=O)c3ccc(OC)cc3)c3ccccc23)cc1		1100	-0.5		
COc1ccc(S(=O)(=O)Nc2cnc(N(C(C)C(=O)O)S(=O)(=O)c3ccc(OC)cc3)c3ccccc23)cc1 (stereo not given)		2300	-1.1		

Second part, the compound after the results:

t1/2 [1] [h]	IC50 (Keap1/Nrf2) [nM]	logD [2]	fold change (FC) [3]	fold change (FC) [4]	Structure (SMILES)
0.617	230				COc1ccc(S(=O)(=O)Nc2cnc(N(CC(=O)O)S(=O)(=O)c3ccc(OC)cc3)c3ccccc23)cc1
> 3	130	0.6			COc1ccc(S(=O)(=O)N(CC(F)(F)F)c2cnc(N(CC(=O)O)S(=O)(=O)c3ccc(F)cc3)c3ccccc23)cc1
	240	-1.8			COc1ccc(S(=O)(=O)N(CC(=O)O)c2ncc(N(CC(=O)O)S(=O)(=O)c3ccc(F)cc3)c3ccccc23)cc1
0.967	210	-0.1			COc1ccc(S(=O)(=O)N(CCF)c2cnc(N(CC(=O)O)S(=O)(=O)c3ccc(OC)cc3)c3ccccc23)cc1
1.62	55	0.2			COc1ccc(S(=O)(=O)N(CC(F)F)c2cnc(N(CC(=O)O)S(=O)(=O)c3ccc(OC)cc3)c3ccccc23)cc1
> 3	120	0.5			COc1ccc(S(=O)(=O)N(CC(=O)O)c2ncc(N(CC(F)(F)F)S(=O)(=O)c3ccc(F)cc3)c3ccccc23)cc1
0.05	350				O=C(O)CN(c1cnc(N(CC(=O)O)S(=O)(=O)c2ccc(O)cc2)c2ccccc12)S(=O)(=O)c1ccc(O)cc1
	280	-1.9			COc1ccc(S(=O)(=O)N(CC(=O)O)c2cnc(N(CC(=O)O)S(=O)(=O)c3ccc(F)cc3)c3ccccc23)cc1
